Source: PubChem BioAssay (several laboratories)
In the library only some 3% were active in any assay of this set; here they are far more common.
MPTP inh – inhibitors of mitochondrial permeability transition pore | 360,000 compounds, 1.4% hits | inhibition, % at 10 µM | isolated mouse mitochondria, Ca2+ swelling absorbance, 30 min;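 active = inhibition of 50% or more, scaled per plate between neutral and stimulator controls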
iPSC survival up – increases survival of single human iPS cells | hiPSC single-cell survival, ATPlite luminescence; 100% = ROCK inhibitor wells, 0% = DMSO | survival enhancement, % at 20 µM | 360,000 compounds, 0.044% hits | AID 602274; in the data active = survival enhancement above about 18%;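 also: cells exposed to compounds for 16 hours before the ATP read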
Granule exo inh – lytic granule exocytosis inhibition; TALL-104 LAMP-1 surface exposure, flow cytometry; cells stimulated with thapsigargin and PMA; inhibition, % at 10 µM; 360,000 compounds, 0.66% hits;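 active = inhibition above about 55%, limit read from the data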
Apaf-1 inh – inhibitors of human Apaf-1 apoptosome. O14727. reconstituted apoptosome caspase-3 activity, DEVD-Rh110 fluorescence. inhibition, % at 20 µM. 330,000 compounds, 0.71% hits; active = inhibition of at least 40% at 20 µM
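Material: reconstituted apoptosome with Apaf-1, cytochrome c, caspase-9, procaspase-3, dATP; medium: pH 7.5 Hepes buffer with CHAPS, BSA, DTT; also added: cytochrome c and DEVD-Rh110 substrate; timing: 30 min plus 50 min, RT; signal: Rh110 fluorescence intensity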
UBC13 polyUb – human UBC13 polyubiquitination inhibition; P61088; UBC13 polyubiquitin chain formation, TR-FRET; inhibition, % at 20 µM; 330,000 compounds, 0.47% hits; AID 485273; in the data active = inhibition above about 45%, passing the limit was not always enough
Target sequence (P61088 whole entry, looked up): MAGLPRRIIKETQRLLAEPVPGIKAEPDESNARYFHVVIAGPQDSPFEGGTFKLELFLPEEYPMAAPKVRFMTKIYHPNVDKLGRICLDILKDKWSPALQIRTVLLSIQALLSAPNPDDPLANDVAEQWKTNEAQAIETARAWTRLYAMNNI
MIN6 prolif – MIN6 beta-cell proliferation induction; MIN6 cells proliferation, ATPlite luminescence, 48 h; cells starved in 0.2% serum; 100% = growth in 10% serum; proliferation, % at 10 µM; 330,000 compounds, 0.29% hits;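 active = compounds whose signal lies at least 3.5 SD above the mean of all wells on their plate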
Granule exo CP1 – lytic granule exocytosis inhibition. 1,500 compounds, 11% hits. shares compounds with Granule exo inh. TALL-104 cells, LAMP-1 externalization, flow cytometry; stimulated with PMA plus thapsigargin. inhibition, % at 10 µM; in the data active = inhibition above about 60%
Of the large screens only hits and unclear results are named; the others gave an inactive call (follow-up assays come after a bar, where shown).

CCOC(=O)C1(CCOc2ccccc2)CCN(Cc2ccc3c(c2)OCCO3)CC1	Granule exo inh 83 | Granule exo CP1 inactive
CC1Oc2ccccc2C=C1/C=N/NC(=O)c1ccccc1 (stereo not drawn)	none
O=C(Nc1ccc2c(c1)OCCO2)Nc1ccc2c(c1)OCO2	none
N#Cc1ccc(S(=O)(=O)N2CCCCC2c2cc(C(=O)N3CCOCC3)no2)cc1 (stereo not drawn)	none (no result: Apaf-1 inh, UBC13 polyUb, MIN6 prolif)
O=S(=O)(CC(CN1CCCCC1)N1CCCCC1)c1ccc2ccccc2c1 (stereo not drawn)	Granule exo inh 68 (no result: Apaf-1 inh, UBC13 polyUb, MIN6 prolif) | Granule exo CP1 inactive
CSc1cccc(NC(=O)c2cccc3cccnc23)c1	Granule exo inh 82 | Granule exo CP1 inactive
COC(=O)c1cc(-c2cccc(OC)c2)c2c(=O)[nH]c(=O)n(C)c2n1	none
C#CCOCCOCCOCCNc1nc(N2CCN(C(=O)[C@H]([C@@H](C)O)n3cc(CCCCN)nn3)CC2)nc(N2CCN(C(=O)[C@H](CCCCN)n3cc(CCCC)nn3)CC2)n1	none
Cc1ccc(NC(=O)C2(C)CCN2C(=O)Cc2ccc(C(C)C)cc2)cc1 (stereo not drawn)	none (no result: Apaf-1 inh, UBC13 polyUb, MIN6 prolif)
COc1ccc(OC)c(NC(=O)c2cccc3c2C(=O)N(C2CCCCC2)C3)c1	Granule exo inh 78 | Granule exo CP1 inactive
O=S(=O)(c1ccccc1F)N1CCN(CC(O)c2ccccc2)CC1 (stereo not drawn)	Granule exo inh 80 | Granule exo CP1 inactive
Cc1cccc(C)c1NC(=O)COC(=O)c1cc(S(=O)(=O)Nc2ccc(Cl)cc2)ccc1O	none
Cc1cc(NC(=O)C2(C)CCN2C(C)C)c2ccccc2n1 (stereo not drawn)	none (no result: Apaf-1 inh, UBC13 polyUb, MIN6 prolif)
COc1ccc(OC)c(S(=O)(=O)ON2C(=O)c3ccccc3C2=O)c1	none
N#Cc1ccsc1NC(=O)CCN1CCN(C(c2ccccc2)c2ccccc2)CC1	Granule exo inh 77 | Granule exo CP1 inactive
Cc1cc(N2CCN(c3nc(-c4ccc([N+](=O)[O-])cc4)cs3)CC2)c2ccccc2n1	Granule exo inh 66 | Granule exo CP1 79
CCc1ccc(NCc2ccc(OC)c(Cn3ccnc3)c2)cc1	Granule exo inh 58 | Granule exo CP1 inactive
C#CCN(C[C@@H]1[C@@H](OC(=O)NCc2ccco2)[C@@H](OC(=O)NCc2ccco2)CN(C(=O)OC(C)C)N1C(=O)OC(C)C)S(=O)(=O)c1ccc(C)cc1	none (no result: Apaf-1 inh, UBC13 polyUb, MIN6 prolif)
COc1ccccc1C(=O)N/C(=C\c1cn(C)c2ccccc12)C(=O)NCCCn1ccnc1	Granule exo inh 67 | Granule exo CP1 inactive
COc1cc(OC)c(-n2cc(-c3ccc(OC)c(OC)c3)[nH]c2=S)cc1Cl	none
COc1ccc(OC)c(S(=O)(=O)NCC(c2ccco2)S(=O)(=O)c2ccccc2)c1 (stereo not drawn)	none
CSc1nc(C(C)C)ccc1CNC(=O)CC(C)c1ccccc1 (stereo not drawn)	Granule exo inh 63 | Granule exo CP1 inactive
O=S(=O)(c1ccc(SCCO)nc1)N1CCOCC1	Granule exo inh 60 | Granule exo CP1 inactive
COc1ccc(C(C)(O)c2nc(-c3ccc4ccccc4c3)cs2)cc1 (stereo not drawn)	none (no result: Apaf-1 inh, UBC13 polyUb, MIN6 prolif)
COC(=O)c1ccccc1S(=O)(=O)N1CCC(C(=O)OCC(=O)NCC(F)(F)F)CC1	Granule exo inh 96 | Granule exo CP1 inactive
CCCCCCCCNCCS(=O)(=O)NCc1ccccc1	Granule exo inh 63 (no result: Apaf-1 inh, UBC13 polyUb, MIN6 prolif) | Granule exo CP1 inactive
Cc1ccccc1OCC(=O)N/N=C/c1ccc(N2CCOCC2)o1	none
CCN(CC)S(=O)(=O)c1ccc(Cl)c(OC)c1	none
CC(=O)NC(Cc1ccccc1)C(=O)Oc1ccc2ccccc2c1 (stereo not drawn)	none (no result: Apaf-1 inh, UBC13 polyUb, MIN6 prolif)
CC1(C(=O)NS(=O)(=O)C2CC2)CCCN(C(=O)C2(c3ccc(Cl)cc3)CCCC2)C1 (stereo not drawn)	none (no result: Apaf-1 inh, UBC13 polyUb, MIN6 prolif)
CNC[C@H]1Oc2c(NS(=O)(=O)c3cccs3)cccc2C(=O)N([C@H](C)CO)C[C@@H]1C	Granule exo inh 77 | Granule exo CP1 inactive
